Laboratory results reported in ChEMBL document CHEMBL1811853, “Design and evaluation of 3-aminopyrazolopyridinone kinase inhibitors inspired by the natural product indirubin” (Bioorg Med Chem, 2011).

Columns and labels:
[1] = target: Proto-oncogene tyrosine-protein kinase Src (Homo sapiens, UniProt P12931); assay: Inhibition of SRC at 30 uM by microfluidic mobility shift assay
Summary of the method: (§1)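 Single-concentration screen, singlicate, 30 uM final (diluted from 1 mM DMSO solutions), fluorescently tagged peptide substrate appropriate to each kinase, ATP at apparent Km for each protein. Phosphorylated and unphosphorylated peptides separated electrophoretically; conversion is the phosphorylated peak area over the sum of both peaks. No-inhibitor and no-ATP controls; H89 reference on each plate.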

[2] = target: T1, MAP kinase-activated protein kinase 5 (Homo sapiens) (UniProt Q8IW41); assay: Inhibition of PRAK1 at 30 uM by microfluidic mobility shift assay; summary of the method: as §1
T1 sequence (whole entry): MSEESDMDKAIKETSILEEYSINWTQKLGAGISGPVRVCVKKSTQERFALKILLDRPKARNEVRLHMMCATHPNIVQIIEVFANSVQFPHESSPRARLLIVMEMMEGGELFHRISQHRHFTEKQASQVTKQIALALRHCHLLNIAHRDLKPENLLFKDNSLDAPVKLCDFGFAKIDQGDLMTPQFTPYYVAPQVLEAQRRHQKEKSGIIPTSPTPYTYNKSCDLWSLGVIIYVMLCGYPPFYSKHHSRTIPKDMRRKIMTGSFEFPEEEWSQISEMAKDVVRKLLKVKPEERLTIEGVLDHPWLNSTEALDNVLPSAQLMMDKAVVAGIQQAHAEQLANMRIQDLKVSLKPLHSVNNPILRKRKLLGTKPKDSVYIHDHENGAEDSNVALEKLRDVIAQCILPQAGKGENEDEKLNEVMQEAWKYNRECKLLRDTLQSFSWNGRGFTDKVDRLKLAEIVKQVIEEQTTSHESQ

[3] = target: RAC-alpha serine/threonine-protein kinase (Homo sapiens) (UniProt P31749); assay: Inhibition of AKT1 at 30 uM by microfluidic mobility shift assay; summary of the method: as §1
Sequence of RAC-alpha serine/threonine-protein kinase (Homo sapiens) (P31749 whole entry): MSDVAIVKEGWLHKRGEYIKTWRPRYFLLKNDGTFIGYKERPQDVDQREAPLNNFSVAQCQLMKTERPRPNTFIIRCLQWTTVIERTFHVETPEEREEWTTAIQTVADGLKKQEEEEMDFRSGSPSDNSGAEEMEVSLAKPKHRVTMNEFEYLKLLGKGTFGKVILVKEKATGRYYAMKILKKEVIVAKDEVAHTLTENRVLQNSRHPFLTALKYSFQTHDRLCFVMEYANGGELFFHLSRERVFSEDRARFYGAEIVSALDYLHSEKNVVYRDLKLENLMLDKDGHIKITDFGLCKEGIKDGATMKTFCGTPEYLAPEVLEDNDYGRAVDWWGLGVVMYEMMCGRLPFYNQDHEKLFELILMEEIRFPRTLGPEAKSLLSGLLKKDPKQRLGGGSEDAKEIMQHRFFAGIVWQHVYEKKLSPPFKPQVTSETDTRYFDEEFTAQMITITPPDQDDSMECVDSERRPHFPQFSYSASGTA

[4] = target: Serine/threonine-protein kinase Chk2 (Homo sapiens, UniProt O96017); assay: Inhibition of CHK2 at 30 uM by microfluidic mobility shift assay; summary of the method: as §1
Sequence of Serine/threonine-protein kinase Chk2 (O96017 whole entry): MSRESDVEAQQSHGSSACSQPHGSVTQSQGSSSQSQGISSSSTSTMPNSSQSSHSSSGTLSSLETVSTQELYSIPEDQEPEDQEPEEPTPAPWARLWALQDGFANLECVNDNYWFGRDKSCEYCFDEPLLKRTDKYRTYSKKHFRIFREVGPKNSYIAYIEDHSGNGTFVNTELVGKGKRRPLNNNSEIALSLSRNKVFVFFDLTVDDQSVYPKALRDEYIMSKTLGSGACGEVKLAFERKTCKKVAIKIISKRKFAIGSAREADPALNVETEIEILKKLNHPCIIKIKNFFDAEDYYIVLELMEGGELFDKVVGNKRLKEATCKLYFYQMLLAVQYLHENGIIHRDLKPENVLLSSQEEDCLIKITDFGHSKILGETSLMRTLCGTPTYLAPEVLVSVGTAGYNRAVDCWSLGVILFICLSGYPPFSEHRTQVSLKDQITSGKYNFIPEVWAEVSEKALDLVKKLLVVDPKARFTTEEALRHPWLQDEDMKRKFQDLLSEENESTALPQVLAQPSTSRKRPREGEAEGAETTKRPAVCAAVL

[5] = target: MAP kinase-activated protein kinase 2 (Homo sapiens, UniProt P49137); assay: Inhibition of MAPKAPK2 at 30 uM by microfluidic mobility shift assay; summary of the method: as §1
Sequence of MAP kinase-activated protein kinase 2 (P49137 whole entry, looked up): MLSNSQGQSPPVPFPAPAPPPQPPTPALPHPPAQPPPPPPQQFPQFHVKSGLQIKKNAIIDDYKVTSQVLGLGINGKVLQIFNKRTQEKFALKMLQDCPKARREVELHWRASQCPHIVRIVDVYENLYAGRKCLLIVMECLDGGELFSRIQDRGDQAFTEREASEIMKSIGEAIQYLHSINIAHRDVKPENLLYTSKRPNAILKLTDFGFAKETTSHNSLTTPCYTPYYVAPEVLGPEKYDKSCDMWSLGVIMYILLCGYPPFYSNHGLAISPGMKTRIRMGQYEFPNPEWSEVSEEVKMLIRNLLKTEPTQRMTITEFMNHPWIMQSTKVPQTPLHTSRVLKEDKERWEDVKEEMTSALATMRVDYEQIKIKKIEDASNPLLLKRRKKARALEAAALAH

[6] = target: T2, Serine/threonine-protein kinase D2 (Homo sapiens) (UniProt Q9BZL6); assay: Inhibition of PKD2 at 30 uM by microfluidic mobility shift assay; summary of the method: as §1
T2 sequence (whole entry): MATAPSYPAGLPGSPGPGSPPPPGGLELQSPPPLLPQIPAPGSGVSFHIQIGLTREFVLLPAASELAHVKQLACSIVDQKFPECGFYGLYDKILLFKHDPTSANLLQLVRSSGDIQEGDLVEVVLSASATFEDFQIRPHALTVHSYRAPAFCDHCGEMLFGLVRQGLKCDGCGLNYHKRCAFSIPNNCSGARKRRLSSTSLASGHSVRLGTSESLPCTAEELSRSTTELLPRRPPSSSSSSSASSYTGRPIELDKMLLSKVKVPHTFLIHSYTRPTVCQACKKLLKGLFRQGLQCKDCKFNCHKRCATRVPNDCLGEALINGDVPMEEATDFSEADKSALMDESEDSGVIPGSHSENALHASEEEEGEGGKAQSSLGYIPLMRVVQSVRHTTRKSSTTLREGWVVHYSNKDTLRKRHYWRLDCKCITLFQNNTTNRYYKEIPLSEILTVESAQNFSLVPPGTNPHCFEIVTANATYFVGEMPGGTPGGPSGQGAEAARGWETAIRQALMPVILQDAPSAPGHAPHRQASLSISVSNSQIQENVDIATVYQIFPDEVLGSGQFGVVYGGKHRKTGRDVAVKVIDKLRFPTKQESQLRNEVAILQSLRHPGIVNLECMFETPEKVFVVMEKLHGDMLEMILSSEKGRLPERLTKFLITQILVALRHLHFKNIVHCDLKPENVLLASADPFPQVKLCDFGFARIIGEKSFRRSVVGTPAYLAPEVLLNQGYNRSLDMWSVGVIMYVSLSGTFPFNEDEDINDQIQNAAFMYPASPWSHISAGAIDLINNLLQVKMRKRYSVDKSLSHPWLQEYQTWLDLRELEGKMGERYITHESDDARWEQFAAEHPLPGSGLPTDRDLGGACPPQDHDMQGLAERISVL

[7] = target: Tyrosine-protein kinase Lck (Homo sapiens, UniProt P06239); assay: Inhibition of LCK at 30 uM by microfluidic mobility shift assay; summary of the method: as §1
Sequence of Tyrosine-protein kinase Lck (P06239 2-509 limits assumed): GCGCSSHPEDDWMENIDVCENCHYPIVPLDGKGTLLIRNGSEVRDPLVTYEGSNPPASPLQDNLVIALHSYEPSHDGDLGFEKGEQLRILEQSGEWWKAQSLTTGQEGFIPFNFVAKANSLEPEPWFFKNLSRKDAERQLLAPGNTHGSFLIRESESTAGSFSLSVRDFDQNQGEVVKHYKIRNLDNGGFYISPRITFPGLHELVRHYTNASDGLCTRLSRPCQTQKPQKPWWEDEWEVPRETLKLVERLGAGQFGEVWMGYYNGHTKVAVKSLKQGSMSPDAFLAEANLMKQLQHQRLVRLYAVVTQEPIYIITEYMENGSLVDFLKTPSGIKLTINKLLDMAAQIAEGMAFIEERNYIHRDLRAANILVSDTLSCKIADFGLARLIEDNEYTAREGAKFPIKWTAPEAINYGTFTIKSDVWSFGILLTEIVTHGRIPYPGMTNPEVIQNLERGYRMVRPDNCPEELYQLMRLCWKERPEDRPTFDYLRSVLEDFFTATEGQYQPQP

[8] = target: RAC-beta serine/threonine-protein kinase (Homo sapiens) (UniProt P31751); assay: Inhibition of AKT2 at 30 uM by microfluidic mobility shift assay; summary of the method: as §1
[9] = target: Ribosomal protein S6 kinase alpha-5 (Homo sapiens) (UniProt O75582); assay: Inhibition of MSK1 at 30 uM by microfluidic mobility shift assay; summary of the method: as §1
[10] = target: T3, Serine/threonine-protein kinase Chk1 (Homo sapiens) (UniProt O14757); assay: Inhibition of CHK1 at 30 uM by microfluidic mobility shift assay; summary of the method: as §1
T3 sequence (whole entry): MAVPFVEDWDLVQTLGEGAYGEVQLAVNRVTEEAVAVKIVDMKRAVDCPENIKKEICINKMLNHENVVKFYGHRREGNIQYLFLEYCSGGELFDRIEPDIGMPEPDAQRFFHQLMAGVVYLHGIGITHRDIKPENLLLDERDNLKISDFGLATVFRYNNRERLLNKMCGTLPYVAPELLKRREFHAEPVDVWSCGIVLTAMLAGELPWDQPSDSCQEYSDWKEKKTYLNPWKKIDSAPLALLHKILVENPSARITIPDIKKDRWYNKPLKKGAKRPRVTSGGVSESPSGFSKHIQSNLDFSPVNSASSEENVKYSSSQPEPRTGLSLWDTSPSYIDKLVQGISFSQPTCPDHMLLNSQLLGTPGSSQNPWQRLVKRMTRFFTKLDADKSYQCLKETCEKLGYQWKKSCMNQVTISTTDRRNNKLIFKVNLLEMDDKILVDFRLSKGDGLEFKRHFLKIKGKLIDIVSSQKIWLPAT

[11] = target: Ribosomal protein S6 kinase alpha-1 (Homo sapiens) (UniProt Q15418); assay: Inhibition of RSK1 at 30 uM by microfluidic mobility shift assay; summary of the method: as §1
[12] = target: Mitogen-activated protein kinase 14 (Homo sapiens, UniProt Q16539); assay: Inhibition of p38alpha at 30 uM by microfluidic mobility shift assay; summary of the method: as §1
Sequence of Mitogen-activated protein kinase 14 (Q16539 whole entry): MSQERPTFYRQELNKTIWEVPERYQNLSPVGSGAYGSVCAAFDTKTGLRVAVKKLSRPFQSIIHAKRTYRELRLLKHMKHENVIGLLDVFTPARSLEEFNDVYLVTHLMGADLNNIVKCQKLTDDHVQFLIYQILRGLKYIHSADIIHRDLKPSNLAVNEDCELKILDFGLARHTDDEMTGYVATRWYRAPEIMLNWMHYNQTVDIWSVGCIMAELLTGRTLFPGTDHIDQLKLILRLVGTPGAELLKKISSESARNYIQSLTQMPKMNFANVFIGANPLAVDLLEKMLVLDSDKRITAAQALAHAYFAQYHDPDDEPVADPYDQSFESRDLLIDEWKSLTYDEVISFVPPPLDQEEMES

[13] = target: Mitogen-activated protein kinase 1 (Homo sapiens) (UniProt P28482); assay: Inhibition of ERK2 at 30 uM by microfluidic mobility shift assay; summary of the method: as §1
Sequence of Mitogen-activated protein kinase 1 (Homo sapiens) (P28482 whole entry): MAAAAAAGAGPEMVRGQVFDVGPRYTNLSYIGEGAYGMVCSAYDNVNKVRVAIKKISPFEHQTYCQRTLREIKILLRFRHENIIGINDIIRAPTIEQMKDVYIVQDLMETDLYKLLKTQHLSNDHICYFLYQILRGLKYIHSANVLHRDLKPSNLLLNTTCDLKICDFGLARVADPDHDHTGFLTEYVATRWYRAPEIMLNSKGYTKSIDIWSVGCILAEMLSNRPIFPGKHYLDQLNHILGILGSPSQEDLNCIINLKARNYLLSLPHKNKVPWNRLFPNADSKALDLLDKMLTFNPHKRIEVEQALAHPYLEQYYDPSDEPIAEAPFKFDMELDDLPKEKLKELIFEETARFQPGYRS

[14] = target: T4, Aurora kinase A (Homo sapiens) (UniProt O14965); assay: Inhibition of AurA at 30 uM by microfluidic mobility shift assay; summary of the method: as §1
T4 sequence (whole entry): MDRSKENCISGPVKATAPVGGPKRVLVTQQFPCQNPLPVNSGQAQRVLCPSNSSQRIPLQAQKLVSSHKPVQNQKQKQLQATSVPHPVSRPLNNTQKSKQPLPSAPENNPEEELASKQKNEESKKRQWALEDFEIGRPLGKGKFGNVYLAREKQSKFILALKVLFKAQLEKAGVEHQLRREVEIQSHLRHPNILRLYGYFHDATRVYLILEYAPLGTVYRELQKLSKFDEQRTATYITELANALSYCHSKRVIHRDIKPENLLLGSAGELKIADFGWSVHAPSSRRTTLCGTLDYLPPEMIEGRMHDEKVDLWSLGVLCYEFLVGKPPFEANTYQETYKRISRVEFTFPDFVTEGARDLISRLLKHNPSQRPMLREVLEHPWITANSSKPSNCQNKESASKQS

[15] = target: Tyrosine-protein kinase Fyn (Homo sapiens, UniProt P06241); assay: Inhibition of FYN at 30 uM by microfluidic mobility shift assay; summary of the method: as §1
[16] = target: Insulin receptor (Homo sapiens) (UniProt P06213); assay: Inhibition of INSR at 30 uM by microfluidic mobility shift assay; summary of the method: as §1
Sequence of Insulin receptor (Homo sapiens) (P06213 28-758 limits assumed): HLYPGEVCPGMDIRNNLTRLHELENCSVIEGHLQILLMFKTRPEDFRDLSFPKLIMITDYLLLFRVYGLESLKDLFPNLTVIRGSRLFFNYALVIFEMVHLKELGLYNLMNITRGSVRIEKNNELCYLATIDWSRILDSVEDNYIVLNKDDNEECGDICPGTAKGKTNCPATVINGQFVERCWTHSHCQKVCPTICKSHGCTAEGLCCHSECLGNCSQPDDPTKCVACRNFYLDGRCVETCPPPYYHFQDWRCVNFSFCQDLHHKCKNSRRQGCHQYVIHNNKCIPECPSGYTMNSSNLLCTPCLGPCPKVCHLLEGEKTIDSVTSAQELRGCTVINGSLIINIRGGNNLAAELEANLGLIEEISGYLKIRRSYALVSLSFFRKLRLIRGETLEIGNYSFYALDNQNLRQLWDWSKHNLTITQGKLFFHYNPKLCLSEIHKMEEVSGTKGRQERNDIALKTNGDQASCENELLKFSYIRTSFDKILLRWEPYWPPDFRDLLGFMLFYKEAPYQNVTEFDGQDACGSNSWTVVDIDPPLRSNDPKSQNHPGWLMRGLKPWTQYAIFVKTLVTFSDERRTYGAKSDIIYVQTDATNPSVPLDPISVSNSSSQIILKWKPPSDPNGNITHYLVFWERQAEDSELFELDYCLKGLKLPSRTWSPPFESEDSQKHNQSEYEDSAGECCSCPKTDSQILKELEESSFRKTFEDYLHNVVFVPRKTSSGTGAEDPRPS
Sequence of Insulin receptor (Homo sapiens) (P06213 763-1382 limits assumed): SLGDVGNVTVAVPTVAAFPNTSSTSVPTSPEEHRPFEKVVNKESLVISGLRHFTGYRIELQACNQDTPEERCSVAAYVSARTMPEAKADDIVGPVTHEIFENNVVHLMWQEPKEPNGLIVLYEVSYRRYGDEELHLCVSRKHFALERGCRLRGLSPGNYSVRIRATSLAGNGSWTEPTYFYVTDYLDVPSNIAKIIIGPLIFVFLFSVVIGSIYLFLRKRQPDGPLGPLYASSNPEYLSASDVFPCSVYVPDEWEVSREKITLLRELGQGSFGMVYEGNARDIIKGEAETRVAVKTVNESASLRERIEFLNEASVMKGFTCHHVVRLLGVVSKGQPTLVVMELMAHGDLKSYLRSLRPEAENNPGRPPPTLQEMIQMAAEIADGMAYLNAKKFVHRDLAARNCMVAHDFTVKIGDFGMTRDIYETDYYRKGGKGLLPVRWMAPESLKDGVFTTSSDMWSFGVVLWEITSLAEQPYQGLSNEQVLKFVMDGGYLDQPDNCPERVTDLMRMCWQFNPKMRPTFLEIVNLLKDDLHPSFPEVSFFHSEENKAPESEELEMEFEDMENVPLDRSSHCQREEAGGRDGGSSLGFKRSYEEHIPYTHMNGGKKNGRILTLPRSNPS

[17] = target: Glycogen synthase kinase-3 beta (Homo sapiens) (UniProt P49841); assay: Inhibition of GSK3B at 30 uM by microfluidic mobility shift assay; summary of the method: as §1
Sequence of Glycogen synthase kinase-3 beta (Homo sapiens) (P49841 whole entry, looked up): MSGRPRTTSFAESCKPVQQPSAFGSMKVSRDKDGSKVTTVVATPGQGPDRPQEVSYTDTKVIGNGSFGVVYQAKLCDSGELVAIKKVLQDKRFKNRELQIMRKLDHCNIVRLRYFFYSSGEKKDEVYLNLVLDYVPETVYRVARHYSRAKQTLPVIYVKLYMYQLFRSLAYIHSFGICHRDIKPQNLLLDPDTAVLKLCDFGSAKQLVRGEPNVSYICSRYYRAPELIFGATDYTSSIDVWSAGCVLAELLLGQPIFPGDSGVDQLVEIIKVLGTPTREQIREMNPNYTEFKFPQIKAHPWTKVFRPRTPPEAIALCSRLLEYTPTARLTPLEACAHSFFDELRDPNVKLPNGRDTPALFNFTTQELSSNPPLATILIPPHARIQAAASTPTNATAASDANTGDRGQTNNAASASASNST

[18] = Inhibition of PKA at 30 uM by microfluidic mobility shift assay; summary of the method: as §1
[19] = target: Tyrosine-protein kinase ABL1 (Homo sapiens, UniProt P00519); assay: Inhibition of ABL at 30 uM by microfluidic mobility shift assay; summary of the method: as §1
[20] = target: Tyrosine-protein kinase Lyn (Homo sapiens, UniProt P07948); assay: Inhibition of LYN at 30 uM by microfluidic mobility shift assay; summary of the method: as §1
[21] = target: Mitogen-activated protein kinase 3 (Homo sapiens) (UniProt P27361); assay: Inhibition of ERK1 at 30 uM by microfluidic mobility shift assay; summary of the method: as §1

Sequence of Proto-oncogene tyrosine-protein kinase Src (P12931 2-536 limits assumed): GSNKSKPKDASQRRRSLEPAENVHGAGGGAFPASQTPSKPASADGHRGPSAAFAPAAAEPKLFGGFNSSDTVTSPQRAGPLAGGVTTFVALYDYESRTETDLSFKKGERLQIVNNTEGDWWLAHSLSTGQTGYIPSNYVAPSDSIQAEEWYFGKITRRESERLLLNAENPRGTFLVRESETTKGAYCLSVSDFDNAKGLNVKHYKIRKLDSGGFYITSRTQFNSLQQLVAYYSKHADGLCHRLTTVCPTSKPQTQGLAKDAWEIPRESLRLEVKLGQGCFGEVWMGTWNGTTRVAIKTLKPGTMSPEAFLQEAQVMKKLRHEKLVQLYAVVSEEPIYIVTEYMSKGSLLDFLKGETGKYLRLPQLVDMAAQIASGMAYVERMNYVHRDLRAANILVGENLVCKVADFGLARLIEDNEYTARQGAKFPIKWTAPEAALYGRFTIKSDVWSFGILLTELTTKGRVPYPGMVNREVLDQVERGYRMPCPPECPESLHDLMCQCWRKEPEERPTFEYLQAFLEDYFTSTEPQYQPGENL

SMILES | inhibition [1] [%] | inhibition [2] [%] | inhibition [3] [%] | inhibition [4] [%] | inhibition [5] [%] | inhibition [7] [%] | inhibition [8] [%] | inhibition [9] [%] | inhibition [10] [%] | inhibition [11] [%] | inhibition [12] [%] | inhibition [13] [%] | inhibition [14] [%] | inhibition [15] [%] | inhibition [16] [%] | inhibition [17] [%] | inhibition [18] [%] | inhibition [19] [%] | inhibition [20] [%] | inhibition [21] [%] | also measured
Nc1n[nH]c2cc(-c3cccs3)[nH]c(=O)c12 | 74 | 12 | 4 | 59 | 58 | 58 | 5 | 63 | 44 | 35 | 6 | 15 | 67 | 69 | 21 | 89 | 79 | 63 | 63 | 15 | inhibition [6]: 5%
Cc1cc2nc(-c3ccccc3)nc(N)c2c(=O)[nH]1 | 40 | 5 | 7 | 4 | 22 | 45 | 2 | 15 | 3 | 14 | 7 | 11 | 34 | 32 | 5 | 86 | 50 | 39 | 23 | 10 | inhibition [6]: 5%
O=S(=O)(NCCNC/C=C/c1ccc(Br)cc1)c1cccc2cnccc12 | 18 | 37 |  |  | 41 |  |  |  |  |  | 5 |  | 71 |  | 3 | 10 | 100 | 8 |  |  | 
Cc1cc2[nH]ncc2c(=O)[nH]1 | 5 | 1 | 2 | 12 | 11 | 11 | 1 | 2 | 2 | -3 | -5 | 0 | 13 | 4 | 2 | 13 | 8 | 4 | 5 | 4 | 
